Reference: ChEMBL document CHEMBL1124417, “Synthesis and hypertensive activity of neuropeptide Y fragments and analogues with modified N- or C-termini or D-substitutions” (1989)

Columns and labels:
[1] = Relative potency measured as ratio of ED50 of NPY to ED50 of analogue; assay type: functional
Rattus norvegicus [2] = assay: Mean arterial pressure was measured in conscious rats after intra arterial administration at 400 ug/kg dosage.; assay type: functional, Artery
Method in brief: (§1)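 Conscious male Sprague-Dawley rats (240-280 g), catheterised under pentobarbital (40 mg/kg), ≥2 h recovery. Saline peptide solutions as intraarterial 100-µL bolus. MAP via pressure transducer, computed as [[…] + diastolic]. ΔMAP = value at 1 min minus mean pretreatment saline zero values (n = 4). Means ± SEM, n ≥ 3.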

Rattus norvegicus [3] = assay: Hypertensive potency in conscious rats after intra arterial administration.; assay type: functional
Method in brief: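 Male Sprague-Dawley rats (240-280 g), conscious; catheters placed under pentobarbital anaesthesia (40 mg/kg) with ≥2 h recovery. Peptides in saline given intraarterially as 100-µL bolus. ΔMAP = posttreatment minus mean pretreatment saline zero values (n = 4).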

Rattus norvegicus [4] = assay: Mean arterial pressure was measured in conscious rats after intra arterial administration at 40 ug/kg dosage.; assay type: functional, Artery; method in brief: as §1

CC[C@H](C)[C@H](NC(=O)[C@H](Cc1ccc(O)cc1)NC(=O)[C@H](Cc1c[nH]cn1)NC(=O)[C@H](CCCN=C(N)N)NC(=O)[C@H](CC(C)C)NC(=O)[C@H](C)NC(=O)[C@H](CO)NC(=O)[C@H](Cc1ccc(O)cc1)NC(=O)[C@H](Cc1ccc(O)cc1)NC(=O)[C@H](CCCN=C(N)N)NC(=O)[C@H](C)NC(=O)[C@H](CC(C)C)NC(=O)[C@H](CC(=O)O)NC(=O)[C@H](CCC(=O)O)NC(=O)[C@H](C)NC(=O)[C@@H]1CCCN1C(=O)[C@H](C)NC(=O)[C@H](CC(=O)O)NC(=O)[C@H](CCC(=O)O)NC(=O)[C@H](C)NC(=O)[C@@H]1CCCN1C(=O)[C@H](CC(N)=O)NC(=O)[C@H](CC(=O)O)NC(=O)[C@@H]1CCCN1C(=O)[C@H](CCCCN)NC(=O)[C@H](CO)NC(=O)[C@@H]1CCCN1C(=O)[C@@H](N)Cc1ccc(O)cc1)C(=O)N[C@@H](CC(N)=O)C(=O)N[C@@H](CC(C)C)C(=O)N[C@H](C(=O)N[C@H](C(=O)N[C@@H](CCCN=C(N)N)C(=O)N[C@@H](CCC(N)=O)C(=O)N[C@@H](CCCN=C(N)N)C(=O)O)[C@@H](C)O)[C@@H](C)CC
Ratio [1]: 0.7

CC[C@H](C)[C@H](NC(=O)[C@H](Cc1ccc(O)cc1)NC(=O)[C@@H](N)Cc1c[nH]cn1)C(=O)N[C@@H](CC(N)=O)C(=O)N[C@@H](CC(C)C)C(=O)N[C@H](C(=O)N[C@H](C(=O)N[C@@H](CCCN=C(N)N)C(=O)N[C@@H](CCC(N)=O)C(=O)N[C@@H](CCCN=C(N)N)C(=O)N[C@@H](Cc1ccc(O)cc1)C(N)=O)[C@@H](C)O)[C@@H](C)CC
Delta MAP (Rattus norvegicus [2]): 7 | ED50 (Rattus norvegicus [3]): > 0.4 mg/kg | Delta MAP (Rattus norvegicus [4]): <5

H-YPSKPDNPGEDAPA-OH
Delta MAP (Rattus norvegicus [2]): <5 | ED50 (Rattus norvegicus [3]): > 0.4 mg/kg | Delta MAP (Rattus norvegicus [4]): <5
